Measurements: PubChem BioAssay AID588386 (Southern Research Specialized Biocontainment Screening …, 2011)
pIC50: −log10 of the molar value. Calls of active or inactive are those of the source.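 How the source made its calls: active means phage lysis blocked by at least 50% at any tested dose; inconclusive means replicate wells disagree with each other; inactive means the rest.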

Tested on: E. coli UTI89 K1F phage lysis inhibition, OD600
Test: protection of E. coli UTI89 from phage lysis – set 6, capsule biogenesis inhibitor project, dose response (AID 588386)
Details: not given
Summary of the method: (§1)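 test system = E. coli UTI89 (K1) plus phage-resistant kpsM mutant cultures | medium = LB growth medium | dosing = dose series from 100 down to 0.78 µM final, 1% DMSO | times = 1.25 h pre-phage, 3 h post-phage, 37 °C | signal = OD600 absorbance | evaluation = phage lysis judged from OD600 3 h after phage infection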

pIC50 | Compound
5.79 | O=C(Nc1ccncc1)c1ccc2ncsc2c1

Tested on: not listed separately
Test: as above
Details: E. coli UTI89 K1F phage lysis inhibition, OD600; at 100 µM (top of the series)
Summary of the method: as §1

Compound | inhibition of phage lysis
O=C(Nc1ccc(Br)cc1)c1ccc2ncsc2c1 | 0% (inactive)
O=C(Nc1cccc(F)c1)c1ccc2ncccc2c1 | -1.15% (inactive)
O=C(Nc1ccc(Br)cc1)c1ccc2nc[nH]c2c1 | 0% (inactive)
O=C(Nc1ccc(F)cc1)c1ccc2ncccc2c1 | 0.3% (inactive)
COC(=O)c1ccc(NC(=O)c2ccc3[nH]ccc3c2)cc1 | 0.87% (inactive)
O=C(Nc1ccc(Cl)cc1)c1ccc2ncccc2c1 | 1.19% (inactive)
O=C(Nc1ccc(Br)cc1)c1ccc2[nH]ccc2c1 | 1.16% (inactive)
O=C(Nc1cccnc1)c1ccc2[nH]ccc2c1 | 0.87% (inactive)
O=C(Nc1ccc(C(F)(F)F)cc1)c1ccc2[nH]ccc2c1 | -0.66% (inactive)
O=C(Nc1ccc(Cl)cc1)c1ccc2nc[nH]c2c1 | -0.32% (inactive)
O=C(Nc1cccc(F)c1)c1ccc2nc[nH]c2c1 | 0% (inactive)
O=C(Nc1cccnc1)c1ccc2ncccc2c1 | 0.61% (inactive)
O=C(Nc1ccccn1)c1ccc2ncccc2c1 | 1.21% (inactive)
O=C(Nc1ccccc1F)c1ccc2nc[nH]c2c1 | 0.34% (inactive)
O=C(Nc1ccc(F)cc1)c1ccc2[nH]ccc2c1 | -0.29% (inactive)
O=C(Nc1ccncc1)c1ccc2ncccc2c1 | 0% (inactive)
O=C(Nc1ccc(Cl)cc1)c1ccc2ncsc2c1 | 1.47% (inactive)
O=C(Nc1ccc(Cl)cc1)c1ccc2[nH]ccc2c1 | 0.86% (inactive)
O=C(Nc1ccc(F)cc1)c1ccc2nc[nH]c2c1 | 0.99% (inactive)
O=C(Nc1ccc(C(F)(F)F)cc1)c1ccc2nc[nH]c2c1 | -0.68% (inactive)

Compound | inhibition of phage lysis
Cc1ccc(NC(=O)c2ccc3ncsc3c2)cc1 | 0% (inactive)
O=C(Nc1ccc(F)cc1)c1ccc2ncsc2c1 | -0.68% (inactive)
O=C(NCc1ccco1)c1ccc2ncccc2c1 | 0.91% (inactive)
O=C(Nc1ccccc1F)c1ccc2[nH]ccc2c1 | 0.33% (inactive)
COC(=O)c1ccc(NC(=O)c2ccc3ncsc3c2)cc1 | 11.5% (inactive)
COc1ccc(NC(=O)c2ccc3nc[nH]c3c2)cc1 | 0.32% (inactive)
O=C(Nc1cccc(F)c1)c1ccc2ncsc2c1 | 0.9% (inactive)
O=C(NCc1ccco1)c1ccc2nc[nH]c2c1 | 0% (inactive)
COc1ccc(NC(=O)c2ccc3[nH]ccc3c2)cc1 | -14.7% (inactive)
O=C(Nc1cccc(F)c1)c1ccc2[nH]ccc2c1 | -0.99% (inactive)
O=C(NCc1ccco1)c1ccc2[nH]ccc2c1 | 0.86% (inactive)
O=C(NCc1ccco1)c1ccc2ncsc2c1 | 0.88% (inactive)
O=C(Nc1ccc(C(F)(F)F)cc1)c1ccc2ncsc2c1 | 16.7% (inactive)
O=C(Nc1ccccn1)c1ccc2nc[nH]c2c1 | 0% (inactive)
COc1ccc(NC(=O)c2ccc3ncsc3c2)cc1 | 3.54% (inactive)
Cc1ccc(NC(=O)c2ccc3[nH]ccc3c2)cc1 | -2.3% (inactive)
O=C(Nc1ccccc1F)c1ccc2ncsc2c1 | 0.6% (inactive)
O=C(Nc1cccnc1)c1ccc2ncsc2c1 | 1.77% (inactive)
O=C(Nc1ccncc1)c1ccc2[nH]ccc2c1 | 0.29% (inactive)
O=C(Nc1ccccc1F)c1ccc2ncccc2c1 | -2.29% (inactive)
